Measured values published in ChEMBL document CHEMBL4311956, “A Qualified Success: Discovery of a New Series of ATAD2 Bromodomain Inhibitors with a Novel Binding Mode Using High-Throughput Screening and Hit Qualification” (J Med Chem, 2019).
Activity calls are given as the source filed them. The calls are words filed in the database; no cut-off is given here.

Columns and labels:
[1] = target: T1, ATPase family AAA domain-containing protein 2 (Homo sapiens, UniProt Q6PL18); test: Displacement of SGRG-K(Ac)-GG-K(Ac)-GLG-K(Ac)-GGAKRHRKV-biotin) from His6/FLAG-tagged TEV fused ATAD2 bromodomain (981 to 1121 residues) (unknown origin) expressed in Escherichia coli BL21(DE3) cells after 30 mins by TR-FRET assay
T1 sequence (Q6PL18 whole entry): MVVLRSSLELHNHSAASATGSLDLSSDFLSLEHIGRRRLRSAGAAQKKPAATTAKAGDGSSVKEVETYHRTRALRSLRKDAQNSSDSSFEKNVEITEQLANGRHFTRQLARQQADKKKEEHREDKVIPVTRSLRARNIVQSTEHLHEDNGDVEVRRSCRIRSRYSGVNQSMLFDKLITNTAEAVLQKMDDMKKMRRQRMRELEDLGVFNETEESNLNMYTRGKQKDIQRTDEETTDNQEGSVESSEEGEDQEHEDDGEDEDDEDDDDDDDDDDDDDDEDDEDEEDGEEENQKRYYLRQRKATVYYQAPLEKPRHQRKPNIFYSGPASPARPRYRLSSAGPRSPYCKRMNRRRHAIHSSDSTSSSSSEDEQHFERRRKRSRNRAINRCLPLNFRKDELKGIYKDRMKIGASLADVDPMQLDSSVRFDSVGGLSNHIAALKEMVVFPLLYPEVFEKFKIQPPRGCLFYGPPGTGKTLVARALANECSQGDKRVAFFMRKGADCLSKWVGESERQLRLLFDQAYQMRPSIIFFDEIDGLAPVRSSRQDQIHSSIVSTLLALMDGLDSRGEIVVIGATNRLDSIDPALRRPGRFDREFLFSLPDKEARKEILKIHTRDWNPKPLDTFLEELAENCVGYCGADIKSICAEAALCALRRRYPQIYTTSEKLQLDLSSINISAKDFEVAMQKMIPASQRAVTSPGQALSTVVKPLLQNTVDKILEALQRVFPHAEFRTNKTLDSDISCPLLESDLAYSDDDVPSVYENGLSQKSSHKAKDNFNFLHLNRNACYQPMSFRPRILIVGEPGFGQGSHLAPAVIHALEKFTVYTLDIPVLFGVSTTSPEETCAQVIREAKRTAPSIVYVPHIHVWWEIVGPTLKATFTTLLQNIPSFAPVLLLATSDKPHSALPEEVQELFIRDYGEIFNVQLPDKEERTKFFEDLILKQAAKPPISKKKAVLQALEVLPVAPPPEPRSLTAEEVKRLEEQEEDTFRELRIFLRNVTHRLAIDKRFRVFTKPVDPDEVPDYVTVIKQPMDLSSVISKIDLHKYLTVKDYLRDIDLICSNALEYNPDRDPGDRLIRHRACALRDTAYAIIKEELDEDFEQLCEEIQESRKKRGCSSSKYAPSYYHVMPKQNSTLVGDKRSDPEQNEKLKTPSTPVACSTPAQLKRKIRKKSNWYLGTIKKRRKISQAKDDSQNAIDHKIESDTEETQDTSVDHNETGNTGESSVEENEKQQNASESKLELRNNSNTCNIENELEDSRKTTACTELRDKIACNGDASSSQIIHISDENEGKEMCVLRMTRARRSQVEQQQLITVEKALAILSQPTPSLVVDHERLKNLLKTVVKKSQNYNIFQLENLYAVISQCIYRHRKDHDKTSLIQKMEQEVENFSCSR

[2] = target: Bromodomain-containing protein 4 (Homo sapiens, UniProt O60885, Y390A); test: Displacement of Alexa Fluor 647 labelled ligand from His6-tagged BRD4 BD1 (1 to 477 residues)/BD2 Y390A mutant (unknown origin) after 30 mins by TR-FRET assay
In short: (§1)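 BET selectivity by TR-FRET fluoroligand displacement. Uses tandem BET bromodomain constructs carrying a mutation in the non-assayed bromodomain.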

[3] = target: Bromodomain-containing protein 4 (Homo sapiens, UniProt O60885, Y97A); test: Displacement of Alexa Fluor 647 labelled ligand from His6-tagged BRD4 BD2 (1 to 477 residues)/BD1 Y97A mutant (unknown origin) after 30 mins by TR-FRET assay; in short: as §1
[4] = target: T2, ATPase family AAA domain-containing protein 2 (Homo sapiens) (UniProt Q6PL18); test: Binding affinity to 15N-labelled ATAD2 (981 to 1108 residues) (unknown origin) at 100 uM by 1H-15N HSQC NMR analysis
T2 sequence (whole entry): T1 sequence (Q6PL18 whole entry)
In short: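 15N–1H HSQC spectra of labelled ATAD2 bromodomain recorded with and without compound at 100 μM. Binding is judged from spectral changes.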

[5] = target: T2, ATPase family AAA domain-containing protein 2 (Homo sapiens); test: Displacement of SGRG-K(Ac)-GG-K(Ac)-GLG-K(Ac)-GGAKRHRKV-biotin) from His6/FLAG-tagged TEV fused ATAD2 bromodomain (981 to 1121 residues) (unknown origin) expressed in Escherichia coli BL21(DE3) cells at 10 uM after 30 mins by TR-FRET assay relative to control
[6] = target: T1, ATPase family AAA domain-containing protein 2; test: (§2) Binding affinity to His6/FLAG-tagged TEV fused ATAD2 bromodomain (950 to 1148 residues) (unknown origin) expressed in Escherichia coli BL21(DE3) cells by surface plasmon resonance
In short: (§3)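 SPR screen of concentration–response up to 100 μM. Wild-type ATAD2 and a Y1021A/N1064A mutant lacking the acetyl-lysine binding motif were run in parallel. Hits were classed as binding, nonbinding or linear binding (nonsaturating response, calculated Kd above the top concentration).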

[7] = target: T1, ATPase family AAA domain-containing protein 2; test: Inhibition of ATAD2 bromodomain in human HUT78 chromatin lysate after 2 hrs by bromosphere competition binding assay
In short: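 Bromosphere chemoproteomic assay. Measures competitive inhibition of binding of endogenous full-length ATAD2 from Hut-78 cells.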

[8] = target: T2, ATPase family AAA domain-containing protein 2 (Homo sapiens); test: as §2; in short: as §3
[9] = target: T2, ATPase family AAA domain-containing protein 2 (Homo sapiens); test: Displacement of SGRG-K(Ac)-GG-K(Ac)-GLG-K(Ac)-GGAKRHRKV-biotin) from His6/FLAG-tagged TEV fused ATAD2 bromodomain (981 to 1121 residues) (unknown origin) expressed in Escherichia coli BL21(DE3) cells at 100 to 300 uM after 30 mins by TR-FRET assay relative to control

SMILES	IC50 [1] [µM]	IC50 [2] [µM]	IC50 [3] [µM]	Activity [4]	inhibition [5] [%]	Kd [6] [µM]	IC50 [7] [µM]	pIC50 [1]	Activity [8]	Activity [9] [%]
CCC(=O)Nc1ccc(C(F)(F)F)c(S(=O)(=O)N2CCCCC2)c1	> 1000	–	–	–	–	–	–	–	–	–
CCC(=O)Nc1ccc(F)c(S(=O)(=O)N2CCCCC2)c1	> 1000	–	–	–	–	–	–	–	–	–
CSCCC1NC(=O)N(CC(=O)Nc2ccc(Cl)c(S(=O)(=O)N3CCOCC3)c2)C1=O (centres undefined)	10	> 50.1	> 50.1	Active	30 to 40	15.8	–	–	–	–
CC1(C2CC2)NC(=O)N(CC(=O)Nc2ccc(Cl)c(S(=O)(=O)N3CCCCC3)c2)C1=O (racemic) [listing 1 of 2 here]	1.26	> 50.1	50.1	–	–	2	15.8	–	–	–
O=C(CCNC(=O)c1ccccc1)Nc1ccc(Cl)c(S(=O)(=O)N2CCCCC2)c1	> 100	> 50.1	39.8	Active	27	50.1	–	–	–	–
Cc1ccc(C2(C)NC(=O)N(CC(=O)Nc3ccc(C)c(S(=O)(=O)N4CCCCC4)c3)C2=O)cc1 (centres undefined)	10	5.01	> 50.1	Active	33	12.6	–	–	–	–
CCN(CC)S(=O)(=O)c1cc(NC(=O)CN2C(=O)NC(C)(c3ccccc3)C2=O)ccc1C (centres undefined)	31.6	> 501	39.8	Active	29	50.1	–	–	–	–
CCC(=O)Nc1ccc(OC)c(S(=O)(=O)N2CCCCC2)c1	> 1000	–	–	–	–	–	–	–	–	–
Cc1ccc(NC(=O)CN2C(=O)NC(C)(C3CC3)C2=O)cc1S(=O)(=O)N1CCCCC1 (centres undefined)	12.6	> 50.1	> 50.1	Active	52	20	–	–	–	–
Cc1[nH]c(=O)c(C#N)c(C)c1CCC(=O)Nc1ccc(Cl)c(S(=O)(=O)N2CCCCC2)c1	1.26	> 50.1	> 50.1	Active	77	6.31	15.8	–	–	–
CC1(C2CC2)NC(=O)N(CC(=O)Nc2ccc(C(F)(F)F)c(S(=O)(=O)N3CCCCC3)c2)C1=O (racemic)	10	> 50.1	25.1	–	–	–	–	–	–	–
Cc1ccc(NC(=O)CN2C(=O)CN(C)C2=O)cc1S(=O)(=O)N1CCCCC1	50.1	> 501	> 501	Active	30	50.1	–	–	–	–
CCC(=O)Nc1ccc(Cl)c(S(=O)(=O)N2CCCCC2)c1	79.4	–	–	–	–	–	–	–	–	45 to 55
CCC(=O)Nc1ccc(Br)c(S(=O)(=O)N2CCCCC2)c1	15.8	–	–	–	–	–	–	–	–	–
O=C(CN1C(=O)NC(CCc2ccccc2)C1=O)Nc1ccc(Cl)c(S(=O)(=O)N2CCCCC2)c1 (centres undefined)	3.16	> 50.1	> 50.1	Active	48	–	–	–	Active	–
CC1(C2CC2)NC(=O)N(CC(=O)Nc2cccc(S(=O)(=O)N3CCCCC3)c2)C1=O (racemic)	> 100	> 50.1	31.6	–	–	–	–	–	–	–
CC1(C2CC2)NC(=O)N(CC(=O)Nc2ccc(Cl)c(S(=O)(=O)N3CCCCC3)c2)C1=O (stereo in doubt; 19)	–	> 50.1	> 50.1	–	–	–	–	5.9	–	–
CC1(C2CC2)NC(=O)N(CC(=O)Nc2ccc(Cl)c(S(=O)(=O)N3CCCCC3)c2)C1=O (racemic) [listing 2 of 2 here]	–	–	–	Active	79	–	–	–	–	–
Cc1ccc(NC(=O)CN2C(=O)NC(C)(C)C2=O)cc1S(=O)(=O)N1CCCCCC1	10	> 50.1	> 50.1	Active	58	7.94	–	–	–	–
O=C(CCNC1=NS(=O)(=O)c2ccccc21)Nc1ccc(Cl)c(S(=O)(=O)N2CCCC2)c1	10	> 50.1	> 50.1	Active	47	15.8	–	–	–	–
CCC(=O)Nc1ccc(N)c(S(=O)(=O)N2CCCCC2)c1	> 1000	–	–	–	–	–	–	–	–	–

Further lines, results first:

IC50 [1] [µM]	IC50 [2] [µM]	IC50 [3] [µM]	Activity [4]	inhibition [5] [%]	Kd [6] [µM]	IC50 [7] [µM]	pIC50 [1]	Activity [8]	Activity [9] [%]	SMILES
> 100	> 50.1	> 50.1	–	–	–	–	–	–	–	COc1ccc(NC(=O)CN2C(=O)NC(C)(C3CC3)C2=O)cc1S(=O)(=O)N1CCCCC1 (racemic)
–	10	31.6	–	–	–	–	5.9	–	–	CC1(C2CC2)NC(=O)N(CC(=O)Nc2ccc(Cl)c(S(=O)(=O)N3CCCCC3)c2)C1=O (stereo in doubt; 18)
> 1000	–	–	–	–	–	–	–	–	–	CCC(=O)Nc1ccc(CC)c(S(=O)(=O)N2CCCCC2)c1
5.01	> 50.1	> 50.1	Active	52	7.94	–	–	–	–	CN(C)S(=O)(=O)c1cc(NC(=O)CN2C(=O)NC3(CCCc4ccccc43)C2=O)ccc1Cl (centres undefined)
> 100	> 50.1	> 50.1	Active	29	–	–	–	Active	–	O=C(CNC(=O)C1CCCCC1)Nc1ccc(Cl)c(S(=O)(=O)N2CCCCC2)c1
> 1000	–	–	–	–	–	–	–	–	–	CCC(=O)Nc1ccc(O)c(S(=O)(=O)N2CCCCC2)c1
> 100	> 50.1	> 50.1	Active	18	–	–	–	Active	–	Cc1ccc(NC(=O)CN2C(=O)NC(Cc3ccccc3)C2=O)cc1S(=O)(=O)N1CCCCC1 (centres undefined)
> 1000	–	–	–	–	–	–	–	–	–	CCC(=O)Nc1ccc(C#N)c(S(=O)(=O)N2CCCCC2)c1
12.6	> 50.1	> 50.1	Active	39	31.6	39.8	–	–	–	Cc1ccccc1C(=O)NCC(=O)Nc1ccc(C)c(S(=O)(=O)N2CCCCCC2)c1
7.94	> 50.1	> 50.1	Active	61	15.8	–	–	–	–	Cc1ccc(NC(=O)CN2C(=O)NC3(CCc4ccccc43)C2=O)cc1S(=O)(=O)N1CCCCC1 (centres undefined)
